One block for each compound: values may come before it. Activity calls are given as the source filed them. The calls are words filed in the database; no cut-off is given here.
Experiments:
IGROV-1 = assay: Antiproliferative activity against human IGROV1 cells assessed as reduction in cell viability after 72 hrs by MTT assay; format: functional, cell-based; conditions: IGROV-1, 72 h
How it was run: (§1)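 Cells kept in RPMI-1640 (Jurkat, SEM, RS4;11) or DMEM (A549, HeLa, IGROV-1, HT-29) with 10% FBS plus penicillin/streptomycin. 8×10^3 cells per well were left 18 h at 37 °C in 5% CO2. Medium was then replaced with fresh medium holding graded compound concentrations from 10 mM DMSO stocks. Cells were incubated 72 h and viability read by MTT. IC50 is the mean ± SEM from dose–response curves of at least three independent experiments.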

LoVo = assay: Antiproliferative activity against human LoVo cells assessed as reduction in cell viability after 72 hrs by MTT assay; format: functional, cell-based
PBL [1] = assay: Cytotoxicity against resting human PBLs assessed as reduction in cell growth; format: cell-based
How it was run: (§2)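 Peripheral blood lymphocytes from healthy donors, tested either resting (no PHA) or PHA-stimulated. Value is the concentration reducing cell growth by 50%, mean ± SEM of three separate experiments.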

CCRF-CEM = assay: Antiproliferative activity against human CEM cells assessed as reduction in cell viability after 72 hrs by MTT assay; format: functional, cell-based
Jurkat [2] = assay: Antiproliferative activity against human Jurkat cells assessed as reduction in cell viability after 72 hrs by MTT assay; format: functional, cell-based; how it was run: as §1
PBL [3] = assay: Cytotoxicity against PHA-stimulated human PBLs assessed as reduction in cell growth; format: cell-based; how it was run: as §2
[4] = Antiproliferative activity against human SEM cells assessed as reduction in cell viability after 72 hrs by MTT assay; format: functional, cell-based; how it was run: as §1
[5] = Antiproliferative activity against human RS4:11 cells assessed as reduction in cell viability after 72 hrs by MTT assay; format: functional, cell-based; conditions: RS4-11, 72 h; how it was run: as §1
HT-29 = assay: Antiproliferative activity against human HT-29 cells assessed as reduction in cell viability after 72 hrs by MTT assay; format: functional, cell-based; conditions: HT-29, 72 h; how it was run: as §1
A549 = assay: Antiproliferative activity against human A549 cells assessed as reduction in cell viability after 72 hrs by MTT assay; format: functional, cell-based; conditions: A549, 72 h; how it was run: as §1
Tubulin (Bos taurus) = Tubulin (Bos taurus) (UniProt Q6B856+Q862L2+Q862F3); assay: Displacement of [3H]colchicine from bovine brain tubulin at 500 uM after 10 mins by liquid scintillation counting
HeLa [6] = assay: Downregulation of phosphorylated form of cdc25c protein level in human HeLa cells at 25 uM after 24 hrs by Western blot analysis; format: functional, cell-based
How it was run: (§3)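 HeLa cells treated 24 or 48 h at 25 µM, then washed in PBS and lysed 30 min on ice. 20 µg protein per lane was resolved on 7.5–15% SDS-PAGE and blotted to PVDF. Blots were probed for cyclin B, p-cdc2 Tyr15, cdc25C and γH2A.X, with β-actin reprobe as loading control and ECL detection.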

Jurkat [7] = assay: Cell cycle arrest in human Jurkat cells assessed as accumulation at G2/M phase at 10 to 25 uM after 24 hrs by flow cytometry; format: functional, cell-based
How it was run: (§4)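 5×10^5 HeLa or Jurkat cells exposed to graded compound concentrations for 24 h. Cells were fixed in ice-cold 70% ethanol, lysed with RNase A/0.1% Triton X-100 buffer and stained with propidium iodide. DNA content was read by flow cytometry. Phase percentages are mean ± SEM of three independent experiments.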

HeLa [8] = assay: Induction of apoptosis in human HeLa cells assessed as late necrotic cells at 25 uM after 24 hrs using Annexin-V/PI staining by flow cytometry (reference value: 3.70 %); format: functional
HeLa [9] = assay: Induction of apoptosis in human HeLa cells assessed as caspase 3 cleavage at 25 uM after 24 to 48 hrs by Western blot analysis; format: functional, cell-based
How it was run: (§5)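 HeLa cells treated 24 or 48 h at 25 µM, then lysed. 20 µg protein per lane was run on SDS-PAGE and transferred to PVDF. Membranes were probed 2 h at room temperature for cleaved caspase-9, caspase-3, cleaved PARP, Bcl-2, Mcl-1 or Bax, with peroxidase secondary antibody and ECL. β-Actin reprobe served as loading control.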

Tubulin [10] = biological target: T1, Tubulin (Bos taurus, UniProt Q6B856+Q862L2+Q862F3); assay: Displacement of [3H]colchicine from bovine brain tubulin assessed as rate of assembly after 10 mins by liquid scintillation counting
HeLa [11] = assay: Induction of apoptosis in human HeLa cells assessed as PARP cleavage at 25 uM after 24 to 48 hrs by Western blot analysis; format: functional, cell-based; how it was run: as §5
HeLa [12] = assay: Induction of apoptosis in human HeLa cells assessed as mitochondrial membrane depolarization at 6.2 to 50 uM using JC-1 staining-based fluorescence assay; format: functional, cell-based; conditions: TDE = time-dependent effect
How it was run: (§6)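 Mitochondrial membrane potential was read with the JC-1 dye in HeLa cells after 24 or 48 h at graded concentrations. Data are mean ± SEM of three independent experiments.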

HeLa [13] = assay: Cell cycle arrest in human HeLa cells assessed as accumulation at G2/M phase at 10 to 25 uM after 24 hrs by flow cytometry; format: functional, cell-based; how it was run: as §4
Tubulin [14] = biological target: T1, Tubulin; assay: Inhibition of bovine brain tubulin assessed as extent of assembly preincubated for 15 mins by turbidimetry
How it was run: (§7)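 Bovine brain tubulin at 10 µM (1.0 mg/mL) in 0.8 M monosodium glutamate pH 6.6 with 4% DMSO and varying compound was preincubated 15 min at 30 °C, then chilled. GTP was added to 0.4 mM final and the temperature jumped from 0 to 30 °C. Turbidity was followed at 350 nm, scoring either maximum rate or extent of assembly at 20 min.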

HeLa [15] = assay: Induction of DNA damage in human HeLa cells assessed as increase in phosphorylated form of histone gamma-H2A.X level at 25 uM after 24 hrs by Western blot analysis; format: functional, cell-based; how it was run: as §3
HeLa [16] = assay: Induction of apoptosis in human HeLa cells assessed as reduction in Bcl-2 expression at 25 uM after 24 hrs by Western blot analysis; format: functional, cell-based; how it was run: as §5
HeLa [17] = assay: Cell cycle arrest in human HeLa cells assessed as accumulation at G2/M phase at 25 uM after 24 hrs by flow cytometry; format: functional; how it was run: as §4
Tubulin [18] = biological target: T1, Tubulin; assay: Inhibition of bovine brain tubulin assessed as rate of assembly preincubated for 15 mins by turbidimetry; how it was run: as §7
HeLa [19] = assay: Induction of apoptosis in human HeLa cells after 24 to 48 hrs using Annexin-V/PI staining by flow cytometry; format: functional, cell-based
HeLa [20] = assay: Downregulation of cdc25c protein level in human HeLa cells at 25 uM after 24 hrs by Western blot analysis; format: functional, cell-based; conditions: in the assay text read “after 48 hrs” for “after 24 hrs”; how it was run: as §3
HeLa [21] = assay: Upregulation of cyclin B protein level in human HeLa cells at 25 uM after 24 hrs by Western blot analysis; format: functional, cell-based
HeLa [22] = assay: Induction of apoptosis in human HeLa cells assessed as caspase 9 cleavage at 25 uM after 24 to 48 hrs by Western blot analysis; format: functional, cell-based; how it was run: as §5
HeLa [23] = assay: Induction of apoptosis in human HeLa cells assessed as reduction in Bcl-2 expression at 25 uM after 48 hrs by Western blot analysis; format: functional, cell-based; how it was run: as §5
HeLa [24] = assay: Induction of apoptosis in human HeLa cells assessed as mitochondrial membrane depolarization after 24 to 48 hrs using JC-1 staining-based fluorescence assay; format: functional, cell-based; how it was run: as §6
HeLa [25] = assay: Induction of apoptosis in human HeLa cells assessed as late apoptotic cells at 25 uM after 24 hrs using Annexin-V/PI staining by flow cytometry (reference value: 4.31 %); format: functional
HeLa [26] = assay: Cell cycle arrest in human HeLa cells assessed as accumulation at G2/M phase after 24 hrs by flow cytometry; format: functional, cell-based; how it was run: as §4
HeLa [27] = assay: Induction of apoptosis in human HeLa cells at 6.2 to 50 uM using Annexin-V/PI staining by flow cytometry; format: functional, cell-based; conditions: TDE = time-dependent effect
Jurkat [28] = assay: Cell cycle arrest in human Jurkat cells assessed as accumulation at G2/M phase after 24 hrs by flow cytometry; format: functional, cell-based; how it was run: as §4
HeLa [29] = assay: Induction of apoptosis in human HeLa cells assessed as viable cells at 25 uM after 24 hrs using Annexin-V/PI staining by flow cytometry (reference value: 86.7 %); format: functional; conditions: read-out: Activity
HeLa [30] = assay: Antiproliferative activity against human HeLa cells assessed as reduction in cell viability after 72 hrs by MTT assay; format: functional, cell-based; how it was run: as §1
HeLa [31] = assay: Upregulation of aurora kinase A protein level in human HeLa cells at 25 uM after 24 hrs by Western blot analysis; format: functional, cell-based
HeLa [32] = assay: Upregulation of cdc25c protein level in human HeLa cells at 25 uM after 24 hrs by Western blot analysis; format: functional, cell-based
HeLa [33] = assay: Induction of apoptosis in human HeLa cells assessed as reduction in Mcl-1 expression at 25 uM after 48 hrs by Western blot analysis; format: functional, cell-based; how it was run: as §5
HeLa [34] = assay: Induction of apoptosis in human HeLa cells assessed as early apoptotic cells at 25 uM after 24 hrs using Annexin-V/PI staining by flow cytometry (reference value: 5.26 %); format: functional
HeLa [35] = assay: Induction of apoptosis in human HeLa cells assessed as reduction in Mcl-1 expression at 25 uM after 24 hrs by Western blot analysis; format: functional, cell-based; how it was run: as §5
HeLa [36] = assay: Induction of apoptosis in human HeLa cells assessed as ROS production at 6.2 to 50 uM after 24 to 48 hrs using H2-DCFDA -based flow cytometry relative to control; format: functional, cell-based
How it was run: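 HeLa cells incubated 24 or 48 h at the indicated concentrations, stained with H2-DCFDA and analysed by flow cytometry. Data are mean ± SEM of three independent experiments.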

IC50 (LoVo): 28.8 µM
IC50 (CCRF-CEM): 25.8 µM
IC50 (Jurkat [2]): 11.3 µM
IC50 (HT-29): 47.8 µM
IC50 (A549): > 100 µM
SMILES: COc1ccc(-c2c3c(c(OC)c4c2OCO4)[C@H]([C@H]2OC(=O)c4c2ccc(OC)c4OC)N(C)CC3)cc1
IC50 (IGROV-1): 55.6 µM
IC50 (PBL [1]): > 200 µM
IC50 (PBL [3]): > 200 µM
IC50 [4]: 15.1 µM
IC50 [5]: 12.6 µM

IC50 (LoVo): 42.8 µM
inhibition (Tubulin (Bos taurus)): 14%
IC50 (Tubulin [10]): > 400 µM
IC50 (Tubulin [14]): > 400 µM
IC50 (Tubulin [18]): > 400 µM
IC50 (CCRF-CEM): 5.2 µM
IC50 (Jurkat [2]): 5.4 µM
IC50 (HeLa [30]): 7.4 µM
IC50 (HT-29): 36.5 µM
SMILES: COc1ccc2c(c1OC)C(=O)O[C@@H]2[C@H]1c2c(c(-c3ccccc3)c3c(c2OC)OCO3)CCN1C
IC50 (IGROV-1): 68.1 µM
Activity (HeLa [6]): Active
Activity (Jurkat [7]): Active
Activity (HeLa [8]): 18.1%
Activity (HeLa [9]): Active
Activity (HeLa [11]): Active
Activity (HeLa [12]): tde
Activity (HeLa [13]): Active
Activity (HeLa [15]): Active
IC50 (PBL [1]): > 200 µM
Activity (HeLa [16]): inactive
Activity (HeLa [17]): >80%
Activity (HeLa [19]): Dose-dependent effect
Activity (HeLa [20]): Active
Activity (HeLa [21]): Active
Activity (HeLa [22]): Active
Activity (HeLa [23]): Active
Activity (HeLa [24]): Dose-dependent effect
Activity (HeLa [25]): 18.4%
Activity (HeLa [26]): Dose-dependent effect
Activity (HeLa [27]): tde
Activity (Jurkat [28]): Dose-dependent effect
viability at 25 µM (HeLa [29]): 7.53%
IC50 (PBL [3]): 54.9 µM
Activity (HeLa [31]): Active
Activity (HeLa [32]): Active
IC50 [4]: 3.2 µM
Activity (HeLa [33]): Active
IC50 [5]: 2.4 µM
Activity (HeLa [34]): 15.9%
Activity (HeLa [35]): Active
Activity (HeLa [36]): Active

Reference: ChEMBL document CHEMBL3351414, “Novel 9'-substituted-noscapines: synthesis with Suzuki cross-coupling, structure elucidation and biological evaluation” (Eur J Med Chem, 2014)
